In ChEMBL document CHEMBL1139364, “Codrugs linking L-dopa and sulfur-containing antioxidants: new pharmacological tools against Parkinson's disease” (J Med Chem, 2009):
≈ marks a conversion by molar mass, not a printed value. Calls of active or inactive are those of the source. The calls are words filed in the database; no cut-off is given here. Where a SMILES comes first, the peptide text is derived from it. [ ]: non-standard residue; d: D form. Dopa = N[C@@H](Cc1ccc(O)c(O)c1)C(=O)O

How the values were obtained:
[1] = Antioxidant activity against lucigenin-induced super oxide radicals by chemiluminescence assay; assay type: functional
Procedure, shortened: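 Chemiluminescence assay; superoxide anions generated by xanthine/xanthine oxidase system, signal amplified with lucigenin.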

[2] = Stability assessed as half life in hydrochloric acid buffer at pH 1.3; assay type: physicochemical
Procedure, shortened: (§1)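 Incubation at 37 °C in simulated gastric fluid (pH 1.3) or isotonic sodium phosphate buffer (pH 7.4); loss of parent monitored by HPLC UV-DAD; pseudo-first-order rate constants from slope of log residual compound vs time, giving half-life.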

[3] = Solubility at 50 mg in phosphate buffer at pH 7.4; assay type: physicochemical
Procedure, shortened: (§2)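 Solubility in water and in buffers at pH 1.3, 5.0 and 7.4 via shake-flask approach; concentration determined by HPLC with UV diode-array detection.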

[4] = Solubility at 50 mg in phosphate buffer at pH 5.0; assay type: physicochemical; procedure, shortened: as §2
[5] = Solubility in water; assay type: physicochemical; procedure, shortened: as §2
[6] = Solubility at 50 mg in phosphate buffer at pH 1.3; assay type: physicochemical; procedure, shortened: as §2
[7] = Partition coefficient, log K pf the compound; assay type: physicochemical; settings: octanol/water
Procedure, shortened: (§3)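 Partition between n-octanol and phosphate buffer pH 7.4 by saturated shake-flask method; compound concentration in phases measured by HPLC with UV diode-array detection.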

[8] = Stability assessed as half life in isotonic sodium phosphate buffer at pH 7.4; assay type: physicochemical; procedure, shortened: as §1
[9] = Stability in rat plasma assessed as half life; assay type: ADME, cell-free
Procedure, shortened: (§4)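 Conversion to L-dopa at 37 °C in rat or human plasma diluted to 80% with isotonic sodium phosphate buffer pH 7.4; residual compound followed over time; pseudo-first-order constants from log residual vs time slope, giving half-life.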

[10] = Stability in human plasma assessed as half life; assay type: ADME, cell-free; procedure, shortened: as §4
[11] = Antioxidant activity against luminol-induced peroxide radicals by chemiluminescence assay; assay type: functional
Procedure, shortened: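 Chemiluminescence assay with luminol used to measure hydrogen peroxide level.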

[12] = test system: Rattus norvegicus; assay: Tmax in Sprague-Dawley rat assessed as L-dopa level at 0.332 mmol/kg, po; assay type: ADME, organism-based; settings: in vivo
Procedure, shortened: (§5)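 Male Sprague–Dawley rats dosed orally at 0.332 mmol/kg; plasma L-dopa followed over time; noncompartmental parameters (Cmax, Tmax, AUC, AUMC, MRT) derived from plasma concentration profiles; data mean ± SE.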

[13] = test system: Rattus norvegicus; assay: Cmax in Sprague-Dawley rat assessed as L-dopa level at 0.332 mmol/kg, po; assay type: ADME, organism-based; parameters: dose 0.332 mmol/kg, route oral; settings: in vivo; procedure, shortened: as §5
[14] = test system: Rattus norvegicus; assay: AUC in Sprague-Dawley rat assessed as L-dopa level at 0.332 mmol/kg, po; assay type: ADME, organism-based, Plasma; settings: in vivo; procedure, shortened: as §5
[15] = test system: Rattus norvegicus; assay: AUMC in Sprague-Dawley rat assessed as L-dopa level at 0.332 mmol/kg, po; assay type: ADME, organism-based; settings: in vivo; procedure, shortened: as §5
[16] = test system: Rattus norvegicus; assay: Mean residence time in Sprague-Dawley rat assessed as L-dopa level at 0.332 mmol/kg, po; assay type: ADME, organism-based; settings: in vivo; procedure, shortened: as §5
[17] = test system: Rattus norvegicus; assay: Effect on behavioral changes in icv dosed Wistar rat assessed as decrease in rearing episodes after 1.5 hrs by open-field studies compared to L-dopa; assay type: functional, organism-based
[18] = test system: Rattus norvegicus; assay: Effect on behavioral changes in icv dosed Wistar rat assessed as anxiety-like behavior by open-field studies; assay type: functional, organism-based
[19] = test system: Rattus norvegicus; assay: Effect on behavioral changes in po dosed Wistar rat assessed as decrease in grooming activity after 1.5 hrs by open-field studies compared to L-dopa
[20] = test system: Rattus norvegicus; assay: Effect on behavioral changes in po dosed Wistar rat assessed as decrease in spontaneous locomotory activity after 1.5 hrs by open-field studies compared to L-dopa
[21] = test system: Rattus norvegicus; assay: Antiparkinson activity in Wistar rat striatum assessed as L-dopa levels per mg of tissue at 1 umol/kg, icv after 1 week; assay type: functional
Procedure, shortened: (§6)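 Rats dosed icv for 1 week at 1 µmol/kg; striatal L-dopa and dopamine quantified by HPLC with electrochemical detection; three experiments, mean with standard error.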

[22] = test system: Rattus norvegicus; assay: Antiparkinson activity in Wistar rat striatum assessed as dopamine levels per mg of tissue at 1 umol/kg, icv after 1 week; assay type: functional; procedure, shortened: as §6
[23] = Lipophilicity, log P pf the compound at pH 7.4 by saturated shake-flask method; assay type: physicochemical; settings: buffer; procedure, shortened: as §3
[24] = test system: Rattus norvegicus; assay: Sedative activity in icv dosed Wistar rat assessed as reduction of explorative activity; assay type: functional, organism-based
[25] = test system: Rattus norvegicus; assay: Effect on behavioral changes in icv dosed Wistar rat assessed as increase in spontaneous locomotory activity after 3 days by open-field studies; assay type: functional, organism-based
[26] = test system: Rattus norvegicus; assay: Effect on behavioral changes in icv dosed Wistar rat assessed as increase in grooming activity after 3 days by open-field studies; assay type: functional, organism-based
[27] = test system: Rattus norvegicus; assay: Effect on behavioral changes in icv dosed Wistar rat assessed as increase in rearing episodes after 3 days by open-field studies; assay type: functional, organism-based
[28] = test system: Rattus norvegicus; assay: Antiparkinson activity in po dosed rat striatum assessed as L-dopa levels per mg of tissue after 6 hrs
[29] = Plasma concentration in Sprague-Dawley rat after 8 hrs; assay type: ADME, organism-based
Procedure, shortened: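 Male Sprague–Dawley rats given 0.332 mmol/kg orally; plasma L-dopa measured over time, including at 8 h; mean ± SE.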

Row | SMILES | half-life [2] [days] | solubility [3] [µg/mL] | solubility [4] [µg/mL] | solubility [5] [µg/mL] | solubility [6] [µg/mL] | log K [7] | half-life [8] [min] | half-life [9] [min] | half-life [10] [min] | Tmax [12] [h] | Cmax [13] [µg/mL] | AUC [14] [ug/hr.ml] | AUMC [15] [ug/ml.hr'2] | MRT [16] [h] | Activity [1] | Activity [11] | Activity [17] | Activity [18] | Activity [19] | Activity [20] | other results
1 | COC(=O)[C@H](CS)NC(=O)[C@H](Cc1ccc(O)c(O)c1)NC(C)=O (Ac-[Dopa]-Cys-OMe) | 12.1 | 159 (≈ 447 µM) | 152 (≈ 426 µM) | 154 (≈ 431 µM) | 147 (≈ 414 µM) | -0.26 | 2880 | 36.6 | 65.4 | 4.11 | 6.19 | 110.62 | 1053.36 | 9.52 | Active | Active | Active | Active | Active | Active | –
2 | N[C@@H](Cc1ccc(O)c(O)c1)C(=O)O [LEVODOPA] | – | – | – | – | – | – | – | – | – | 1.03 | 5.63 | 117.73 | 1053.92 | 8.95 | – | – | – | – | – | – | Activity [21]: 3.36 pmol/mg; Activity [22]: 0.07 pmol/mg
3 | COC(=O)[C@H](Cc1ccc(O)c(O)c1)NC(=O)[C@H](CS)NC(=O)C(C)(C)S | 12.2 | 13.5 (≈ 32.3 µM) | 3.82 (≈ 9.17 µM) | 14.3 (≈ 34.4 µM) | 7.07 (≈ 17 µM) | 0.2 | 1280 | 69.6 | 90 | 6.04 | 17.41 | 493.29 | 4056.32 | 8.22 | Active | Active | Active | Active | Active | Active | logD [23]: 0.92
4 | COC(=O)[C@H](Cc1ccc(O)c(O)c1)NC(=O)[C@H](CS)NC(=O)[C@@H](CS)NC(C)=O | 12.2 | 9.08 (≈ 19.8 µM) | 15.1 (≈ 32.7 µM) | 15 (≈ 32.6 µM) | 20 (≈ 43.5 µM) | -0.11 | 2910 | 55.8 | 203 | 1.55 | 16.31 | 432.2 | 3608.38 | 8.35 | Active | Active | Active | Active | Active | Active | logD [23]: -0.14

Second part, led by results:

Row | half-life [2] [days] | solubility [3] [µg/mL] | solubility [4] [µg/mL] | solubility [5] [µg/mL] | solubility [6] [µg/mL] | log K [7] | half-life [8] [min] | half-life [9] [min] | half-life [10] [min] | Tmax [12] [h] | Cmax [13] [µg/mL] | AUC [14] [ug/hr.ml] | AUMC [15] [ug/ml.hr'2] | MRT [16] [h] | SMILES | Activity [1] | Activity [11] | Activity [17] | Activity [18] | Activity [19] | Activity [20] | other results
5 | 12.2 | 101 (≈ 262 µM) | 247 (≈ 642 µM) | 103 (≈ 268 µM) | 256 (≈ 665 µM) | -0.25 | 1610 | 93 | 263 | 2.25 | 51.07 | 984.01 | 6844.84 | 6.96 | COC(=O)[C@H](CCSC)NC(=O)[C@H](Cc1ccc(O)c(O)c1)NC(C)=O (Ac-[Dopa]-Met-OMe) | Active | Active | Active | Active | Active | Active | logD [23]: -0.19; Activity [21]: 2.13 pmol/mg; Activity [22]: 0.22 pmol/mg; Activity [24]: Active; Activity [25]: Active; Activity [26]: Active; Activity [27]: Active; Activity [28]: 8 pmol/mg
6 | 12.3 | 174 (≈ 453 µM) | 237 (≈ 618 µM) | 101 (≈ 262 µM) | 154 (≈ 401 µM) | -0.22 | 1810 | 115 | 315 | 4.22 | 62.87 | 1624.91 | 12319.3 | 7.58 | COC(=O)[C@H](Cc1ccc(O)c(O)c1)NC(=O)[C@H](CCSC)NC(C)=O (Ac-Met-[Dopa]-OMe) | Active | Active | Active | Active | Active | Active | logD [23]: 0.38; concentration at 8 h [29]: 53 µg/mL; Activity [21]: 4.03 pmol/mg; Activity [22]: 0.09 pmol/mg; Activity [24]: Active; Activity [25]: Active; Activity [26]: Active; Activity [27]: Active; Activity [28]: 18 pmol/mg
7 | 12.5 | 201 (≈ 563 µM) | 228 (≈ 639 µM) | 210 (≈ 590 µM) | 208 (≈ 584 µM) | -0.3 | 2770 | 46.8 | 69.6 | 4.05 | 6.91 | 179.06 | 1673.2 | 9.34 | COC(=O)[C@H](Cc1ccc(O)c(O)c1)NC(=O)[C@H](CS)NC(C)=O (Ac-Cys-[Dopa]-OMe) | Active | Active | Active | – | Active | Active | –
